Experimental data as given in ChEMBL document CHEMBL1134294, “A prodrug form of a Plasmodium falciparum glutathione reductase inhibitor conjugated with a 4-anilinoquinoline” (J Med Chem, 2001).
The source made the active and inactive calls. The rule behind the calls is not given here.

Experiments:
Plasmodium falciparum [1] = assay: Effective dose against chloroquine-resistant Plasmodium falciparum FcB1R; type: functional
Procedure, shortened: (§1)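 Asynchronous cultures in human erythrocytes (0.5% parasitemia, 1% hematocrit) received serially diluted drug, DMSO ≤0.1%. After 24 h at 37 °C, 0.5 μCi [3H]hypoxanthine was added and incubation continued another 24 h. Growth inhibition was taken versus drug-free control, ED50 read from the concentration–response curve, and reported as mean of ≥3 independent experiments.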

Plasmodium falciparum [2] = assay: In vitro efficacy for chloroquine-sensitive Plasmodium falciparum Thai; conditions: read-out: ED50 (the source's name)
Plasmodium falciparum [3] = assay: In vitro efficacy for chloroquine-sensitive Plasmodium falciparum F32; conditions: read-out: ED50 (the source's name)
Plasmodium falciparum [4] = assay: In vitro efficacy for chloroquine-sensitive Plasmodium falciparum D6; conditions: read-out: ED50 (the source's name)
Plasmodium falciparum [5] = assay: In vitro efficacy for chloroquine-resistant Plasmodium falciparum FcB1; type: functional; conditions: read-out: ED50 (the source's name); procedure, shortened: as §1
Plasmodium falciparum [6] = assay: In vitro efficacy for chloroquine-resistant Plasmodium falciparum W2; type: functional; conditions: read-out: ED50 (the source's name); procedure, shortened: as §1
Plasmodium falciparum [7] = assay: In vitro efficacy for chloroquine-resistant Plasmodium falciparum K1; type: functional; conditions: read-out: ED50 (the source's name); procedure, shortened: as §1
[8] = biological target: T1, Glutathione reductase, mitochondrial (Homo sapiens) (UniProt P00390); assay: Competitive inhibition of human Glutathione Reductase
T1 sequence (whole entry): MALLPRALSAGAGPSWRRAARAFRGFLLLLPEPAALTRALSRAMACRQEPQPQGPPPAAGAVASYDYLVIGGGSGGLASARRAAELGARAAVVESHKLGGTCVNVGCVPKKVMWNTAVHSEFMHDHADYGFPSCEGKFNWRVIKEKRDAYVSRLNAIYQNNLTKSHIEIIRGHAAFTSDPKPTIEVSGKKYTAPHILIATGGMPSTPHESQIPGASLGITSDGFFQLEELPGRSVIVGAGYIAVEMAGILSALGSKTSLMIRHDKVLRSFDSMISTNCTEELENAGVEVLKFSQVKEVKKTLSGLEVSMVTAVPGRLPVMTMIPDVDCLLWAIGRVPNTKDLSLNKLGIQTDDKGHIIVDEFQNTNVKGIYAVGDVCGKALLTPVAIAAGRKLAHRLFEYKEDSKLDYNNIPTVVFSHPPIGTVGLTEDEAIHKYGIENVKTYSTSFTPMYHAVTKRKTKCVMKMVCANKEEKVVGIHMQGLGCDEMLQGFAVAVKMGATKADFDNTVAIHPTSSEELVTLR

[9] = biological target: Glutathione reductase (Plasmodium falciparum 3D7) (UniProt O15770); assay: Competitive inhibition of Plasmodium falciparum Glutathione Reductase; conditions: Plasmodium falciparum FcB1
Sequence of Glutathione reductase (Plasmodium falciparum 3D7) (O15770 whole entry): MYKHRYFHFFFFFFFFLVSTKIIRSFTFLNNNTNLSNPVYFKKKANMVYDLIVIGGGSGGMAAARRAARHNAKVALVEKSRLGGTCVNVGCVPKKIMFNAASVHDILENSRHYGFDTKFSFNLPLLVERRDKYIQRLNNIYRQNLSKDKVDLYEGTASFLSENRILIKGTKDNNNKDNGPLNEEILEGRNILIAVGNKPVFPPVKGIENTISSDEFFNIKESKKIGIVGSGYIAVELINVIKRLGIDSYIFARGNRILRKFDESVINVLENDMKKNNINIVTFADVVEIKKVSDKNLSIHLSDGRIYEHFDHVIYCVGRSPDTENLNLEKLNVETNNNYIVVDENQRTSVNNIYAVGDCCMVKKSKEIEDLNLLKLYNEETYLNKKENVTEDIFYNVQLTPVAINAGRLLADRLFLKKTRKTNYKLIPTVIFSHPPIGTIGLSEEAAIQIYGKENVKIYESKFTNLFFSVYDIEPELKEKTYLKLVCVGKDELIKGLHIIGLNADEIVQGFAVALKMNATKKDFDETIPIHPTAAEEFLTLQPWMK

Glutathione reductase = Glutathione reductase (Plasmodium falciparum 3D7, UniProt O15770); assay: In vitro inhibition of Plasmodium falciparum Glutathione Reductase; parameters: species or system FcB1
Sequence of Glutathione reductase (O15770 whole entry): as above
Procedure, shortened: (§2)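 Recombinant purified GR (about 5 mU/ml) with 100 μM NADPH in 47 mM potassium phosphate, 200 mM KCl, 1 mM EDTA, pH 6.9, at 25 °C. Enzyme, NADPH and inhibitor are premixed and the reaction is started with 100 μM GSSG. NADPH loss is read at 340 nm. IC50 is taken from increasing inhibitor concentrations in 1% final DMSO, run in duplicate.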

[10] = biological target: T2, Glutathione reductase, mitochondrial (Homo sapiens, UniProt P00390); assay: In vitro inhibition of human Glutathione Reductase; procedure, shortened: as §2
T2 sequence (P00390 whole entry): T1 sequence (whole entry)

[11] = Susceptibility of compound to hydrolysis at 37 degrees C for RPMI-10% human serum; type: ADME; conditions: RPMI with 10% human serum
Procedure, shortened: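 Prodrug (100 μM final, from 1 mM stock in 10% aqueous DMSO) is held in RPMI with 10% human serum at 37 °C and sampled from 0 to 77.5 h. Samples are mixed with EtOH plus internal reference, centrifuged, and the supernatant is analysed by HPLC. Half-life of ester disappearance is the mean of two determinations.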

[12] = biological target: Glutathione reductase (Plasmodium falciparum 3D7) (UniProt O15770); assay: In vitro inhibition of Plasmodium falciparum Glutathione Reductase; Not active; conditions: Plasmodium falciparum FcB1; procedure, shortened: as §2
[13] = biological target: T1, Glutathione reductase, mitochondrial (Homo sapiens); assay: In vitro inhibition of human Glutathione Reductase; Not active; procedure, shortened: as §2
[14] = Susceptibility of compound to hydrolysis at 37 degrees C at pH 7.4 phosphate buffer; type: ADME
Procedure, shortened: (§3)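 Prodrug (100 μM final, from 1 mM stock in 10% aqueous DMSO) is incubated at 37 °C in pH 7.4 phosphate buffer (150 mM NaCl, 4 mM NaH₂PO₄, 25 mM NaHCO₃) or pH 5.0 acetate (150 mM NaCl, 10 mM NaOAc). Half-life of ester disappearance is found by HPLC as the mean of two determinations.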

[15] = Susceptibility of compound to hydrolysis at 37 degrees C at pH 5.0 acetate medium; type: ADME; procedure, shortened: as §3
[16] = read-out: ED50 (the source's name)

## CC1=C(CCCCCNC(=O)OCc2cc(NC(=O)CN3CCCCC3)cc(Nc3ccnc4cc(Cl)ccc34)c2)C(=O)c2ccccc2C1=O
Plasmodium falciparum [1]; read-out: ED50
  EC50: 144 nM

## CCN(CC)CCCC(C)Nc1ccnc2cc(Cl)ccc12 (stereo not drawn) [CHLOROQUINE]
Plasmodium falciparum [2]
  EC50: 14.3 nM
Plasmodium falciparum [3]
  EC50: 19 nM
Plasmodium falciparum [4]
  EC50: 54 nM
Plasmodium falciparum [5]
  EC50: 126 nM
Plasmodium falciparum [6]
  EC50: 175 nM
Plasmodium falciparum [7]
  EC50: 183 nM

## CC1=C(CCCCC(=O)O)C(=O)c2ccccc2C1=O
[8]
  Ki.c: 1.8
Plasmodium falciparum [1]; [16]
  EC50: 2800 nM
[9]
  Ki.c: 3100 nM
Glutathione reductase
  IC50: 4000 nM
[10]
  IC50: 2700 nM

## COC(=O)CCCCCC1=C(C)C(=O)c2ccccc2C1=O
[11]
  half-life: > 3 h
Plasmodium falciparum [1]; [16]
  EC50: 10800 nM
[12]
  NA: inactive
[13]
  NA: inactive
[14]
  half-life: 1 h
[15]
  half-life: 0.5 h
